NPY Y2 blocker: NPY-Y2 (human) receptor antagonism. P49146. NPY-Y2 expressing cells, antagonist mode. inhibition, % at 2.7 µM. 140,000 tested, 0.99% active. AID 793; in the data active = inhibition above about 17%;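 also: 0% = vehicle with agonist challenge and 100% = reference antagonist with challenge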
Target sequence (P49146 whole entry, looked up): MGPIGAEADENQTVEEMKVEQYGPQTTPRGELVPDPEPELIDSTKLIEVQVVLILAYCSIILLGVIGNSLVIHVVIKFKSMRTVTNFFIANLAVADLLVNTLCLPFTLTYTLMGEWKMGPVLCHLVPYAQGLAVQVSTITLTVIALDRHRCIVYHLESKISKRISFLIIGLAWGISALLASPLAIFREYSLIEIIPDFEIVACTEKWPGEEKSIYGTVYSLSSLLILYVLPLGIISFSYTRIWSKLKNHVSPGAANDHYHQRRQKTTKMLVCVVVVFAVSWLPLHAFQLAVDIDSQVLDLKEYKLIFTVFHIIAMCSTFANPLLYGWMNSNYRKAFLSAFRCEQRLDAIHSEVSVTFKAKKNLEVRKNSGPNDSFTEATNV
NPY Y1 blocker: blocks the human neuropeptide Y Y1 receptor | P25929 | HEK293-CNG Y1 cells, membrane potential fluorescence; NPY at EC95, then isoproterenol | inhibition, % at 3.6 µM | 200,000 tested, 1% active | AID 1040;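 active = inhibition above the campaign mean inhibition of all tested compounds plus 3 SD, cut at about 20% in these data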;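 also: 0% = DMSO wells given NPY plus isoproterenol and 100% = isoproterenol alone without NPY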
Target sequence (P25929 whole entry, looked up): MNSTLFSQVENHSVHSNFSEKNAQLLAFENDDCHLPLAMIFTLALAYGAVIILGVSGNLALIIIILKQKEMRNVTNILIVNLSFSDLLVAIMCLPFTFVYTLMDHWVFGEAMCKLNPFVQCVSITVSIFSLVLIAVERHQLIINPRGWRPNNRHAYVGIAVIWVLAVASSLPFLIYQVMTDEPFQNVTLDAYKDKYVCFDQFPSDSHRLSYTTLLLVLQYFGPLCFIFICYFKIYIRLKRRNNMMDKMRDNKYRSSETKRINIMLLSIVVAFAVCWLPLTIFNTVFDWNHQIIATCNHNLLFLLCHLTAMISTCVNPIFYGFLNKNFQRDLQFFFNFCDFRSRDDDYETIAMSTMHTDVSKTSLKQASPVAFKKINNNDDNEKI
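Material: HEK293 Y1/CNG channel cell line | Also added: NPY (25 nM), isoproterenol (1 µM), Ro 20-1724 (25 µM) | Compound: One concentration, 3.6 µM, in 0.4% DMSO | Schedule: 3 h dye uptake, 1 h room-temperature compound, 45 min post-isoproterenol | Signal: Membrane-potential fluorescent dye readout | Read-out: % inhibition of NPY effect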
NPY-Y2 PAM-ag: potentiates or activates human NPY-Y2 receptor; 220,000 tested, 0.45% active; P49146; cells expressing NPY-Y2, potentiator/agonist read-out; activation, % at 3.6 µM; in the data active = activation above about 27%;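 also: cells stimulated with NPY near EC25 plus isoproterenol at EC100; 0% = vehicle plus submaximal agonist and 100% = vehicle plus saturating agonist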
NPY-Y1 PAM-ag: potentiates or activates human NPY-Y1 receptor | 220,000 tested, 0.37% active | NPY-Y1 expressing cells, potentiator/agonist activation | activation, % at 3.6 µM; in the data active = activation above about 33%, passing the limit was not always enough;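 also: cells stimulated with NPY at EC10 then isoproterenol at EC100; 0% = low agonist plus stimulus and 100% = saturating agonist plus stimulus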
Insulin prom inh: TRM-6 insulin promoter activity inhibition. TRM-6 cells, insulin promoter-eGFP reporter, imaging; reporter expression induced with tamoxifen. inhibition, % at 2 µM. 130,000 tested, 0.9% active. AID 1273;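 active = inhibition above the mean plus 3 SD, with well images judged a real hit on visual review, cut at about 60% in these data, passing the limit was not always enough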
RAM network inh: blocks the yeast RAM network; inhibition, % at 50 µM; S. cerevisiae dse1pr::URA3 reporter, 5-FOA growth OD615, 2 d; analog-sensitive cbk1-as2 kinase mutant strain; 190,000 tested, 1.8% active; AID 868;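 active = inhibition above a set limit, 3 SD over mean compound inhibition, cut at about 8.4% in these data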;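 also: 0% = DMSO-only wells with no growth and 100% = 10 µM 1-NA-PP1 full growth; inhibition rescues growth on 5-FOA so higher OD means more RAM inhibition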
NPY-Y1 pot conf: confirmation of human NPY-Y1 receptor potentiators or agonists; shares compounds with NPY-Y1 PAM-ag; cell-based NPY-Y1 potentiator/agonist assay; activation, % at 3.6 µM; 280 tested, 20% active; in the data active = activation above about 45%;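 also: cells challenged with NPY at its EC10 plus isoproterenol stimulus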
NPY-Y2 counter: potentiates or activates NPY-Y2, counter-screen for NPY-Y1 hits. shares compounds with NPY-Y1 PAM-ag. HEK293-CNG cells, membrane-potential fluorescence (FLIPR), 1536-well. activation, % at 3.6 µM. 280 tested, 20% active; in the data active = activation above about 33%
NPY-Y1 ag: counter-screen for NPY-Y1 potentiators: agonists of human NPY-Y1. shares compounds with NPY-Y1 PAM-ag. AID 1697. HEK293 Y1-CNGC, membrane potential fluorescence, agonist mode. activation, % at 3.6 µM. 280 tested, 50% active;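 active = percent activation above the mean of DMSO-only control wells plus 3 SD of those wells, cut at about 18% in these data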;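 also: cells challenged with isoproterenol plus Ro 20-1724 with no NPY in test wells; Y1 agonism lowers isoproterenol-driven cAMP and reduces probe fluorescence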
NPY-Y2 agonist: activates human NPY-Y2, counter-screen for NPY-Y1 hits | 280 tested, 67% active | AID 1698 | shares compounds with NPY-Y1 PAM-ag | activation, % at 3.6 µM | HEK293 Y2-CNGC, membrane potential fluorescence, agonist mode;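 active = activation above the solvent-only control wells' mean plus 3 SD, cut at about 11% in these data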;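 also: 0% = DMSO with isoproterenol and 100% = 40 nM NPY maximal response; agonism lowers cAMP so well fluorescence drops in active wells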
CNGC counter: counter-screen for NPY-Y1 potentiators or agonists: CNG channel inhibitors; shares compounds with NPY-Y1 PAM-ag; inhibition, % at 3.6 µM; AID 1704; 280 tested, 42% active; HEK293-CNG parental, isoproterenol cAMP, membrane potential fluorescence;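 active = inhibition above the mean of stimulated solvent-only control wells plus 3 SD, cut at about 22% in these data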;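 also: 0% = isoproterenol-stimulated DMSO wells and 100% = unstimulated DMSO wells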
Active calls of the source: *; . = no result shown. Rows were chosen to be rich in hits. Some 3.8% of all compounds tested hit in one or more screens of this group.

SMILES	NPY Y2 blocker	NPY Y1 blocker	NPY-Y2 PAM-ag	NPY-Y1 PAM-ag	Insulin prom inh	RAM network inh	NPY-Y1 pot conf	NPY-Y2 counter	NPY-Y1 ag	NPY-Y2 agonist	CNGC counter
CC(C)C(=O)NC(NC(=S)Nc1ccc(S(N)(=O)=O)cc1)C(Cl)(Cl)Cl (stereo not given)	1	-1	-6	17	14	-1	.	.	.	.	.
O=C(Cc1cccc2ccccc12)NC(NC(=S)Nc1ccccc1Cl)C(Cl)(Cl)Cl (stereo not given)	-1	-7	9	-7	.	8	.	.	.	.	.
O=C(Nc1ccccc1)C1CC=CCC1C(=O)OCC1CCCO1 (stereo not given)	0	-2	10	55*	.	2	-3	-6	-1	-1	-1
CCOC(=O)CSc1nc2sc3c(c2c(=O)[nH]1)CC(C)(CC)OC3 (stereo not given)	0	-2	13	15	21	1	.	.	.	.	.
Cc1nn(C(C)(C)C)c(OC(=O)c2ccc3c(c2)OCO3)c1S(=O)(=O)c1ccccc1	3	2	-8	-29	-9	5	.	.	.	.	.
CS(=O)(=O)N1CCC(C(=O)Nc2cccc(C(F)(F)F)c2)CC1	0	2	1	14	3	-1	.	.	.	.	.
Cc1ccc(C2C3=C(CC(C)(C)CC3=O)Nc3n[nH]c(C)c32)cc1 (stereo not given)	0	-8	0	16	15	1	.	.	.	.	.
Cn1c(=O)c([N+](=O)[O-])c(NCC2CCCO2)c2ccccc21 (stereo not given)	.	.	-5	-22	.	.	.	.	.	.	.
O=C1N=c2ccccc2=C1c1sc(=S)n(Cc2ccccc2Cl)c1O	.	.	-6	72*	.	.	37	38*	25*	30*	30*
Cc1ccc(S(=O)(=O)NN2C(=O)/C(=C/c3cccs3)SC2=S)cc1	.	.	-33	-17	.	.	.	.	.	.	.
CC(C)c1ccc2[nH]c(O)c(N=NC(=O)c3cccc(S(=O)(=O)Nc4cccc(Cl)c4)c3)c2c1	.	.	-8	50*	.	.	29	23	24*	28*	20
CC(=O)Nc1ccc(S(=O)(=O)NCCC(=O)NCCc2ccc(F)cc2)cc1	-1	6	15	62*	-46	1	10	1	-5	10	0
NS(=O)(=O)c1cc(C(=O)NCCc2ccccn2)ccc1Cl	.	.	-2	96*	.	.	6	-1	-5	-4	3
Cn1c(COc2ccc(Cl)cc2)nnc1SCC(=O)Nc1ccc2c(c1)CCC2	2	5	5	-27	.	5	.	.	.	.	.
C=CCc1ccc(O)c(-c2cc(CC=C)ccc2O)c1	.	-8	15	33*	.	-2	22	11	12	16*	21
Cc1cc(C)c(NC(=O)c2ccc(CN3CCc4ccccc4C3)cc2)c(C)c1	8	1	7	57*	32	2	-15	-9	6	-2	-14
COCCC1CCCCN1C(=O)c1cccc(OC2CCN(C3CCCC3)CC2)c1 (stereo not given)	.	0	-8	-10	.	1	.	.	.	.	.
COc1cccc(/C=N/NC(=O)CN2C(=O)NC3NC(=O)NC32)c1 (stereo not given)	2	8	10	-8	-6	2	.	.	.	.	.
O=C(CSc1nc2c(cnn2-c2ccccc2)c(=O)[nH]1)c1ccc(Cl)cc1	1	0	-12	-17	-8	0	.	.	.	.	.
NNC(=O)c1ccc(Cn2cc(Cl)cn2)cc1	1	-1	-16	-16	-8	1	.	.	.	.	.
CCOc1cc(C(=O)N(C)c2ccccc2)cc(OCC)c1OCC	4	2	-5	3	-158	1	.	.	.	.	.
Cc1ccccc1NCC(=O)N/N=C/c1c[nH]c2ccccc12	.	-10	15	46*	.	-1	29	25	27*	18*	29*
O=C(CN1c2ccccc2Sc2ccccc21)NNC(=O)Nc1cccc(Cl)c1	.	.	9	50*	.	.	48*	30	45*	36*	40*
O=C(Nc1nnc(-c2ccncc2)o1)c1ccc(Br)s1	.	4	-8	-6	-17	1	.	.	.	.	.
CCS(=O)(=O)c1ccc(-c2csc(-c3ccccc3Cl)n2)c(Cl)c1Cl	2	-4	-15	6	41	6	.	.	.	.	.
SMILES	NPY Y2 blocker	NPY Y1 blocker	NPY-Y2 PAM-ag	NPY-Y1 PAM-ag	Insulin prom inh	RAM network inh	NPY-Y1 pot conf	NPY-Y2 counter	NPY-Y1 ag	NPY-Y2 agonist	CNGC counter
O=C(Nc1ccc(C(O)(C(F)(F)F)C(F)(F)F)cc1)c1ccc(Cl)c([N+](=O)[O-])c1	-6	-14	26	46*	55	-1	50*	50*	41*	40*	51*
CCOC(=O)c1c(C)nc2c(c1-c1cc(OC)ccc1OC)C(=O)c1ccccc1-2	0	9	12	-2	.	5	.	.	.	.	.
N#CC(C#N)=NNc1ccc([N+](=O)[O-])cc1	.	.	33	51*	.	.	40	32	37*	36*	32*
COc1ccc(CCN2C(=O)CC(C(N)=O)SC2=Nc2ccc(F)cc2)cc1OC (stereo not given)	.	-3	9	6	.	1	.	.	.	.	.
CCOC(=O)CSc1nc2ccc(N3CCOCC3)cc2c(=O)n1Cc1ccccc1	0	1	-5	15	-43	2	.	.	.	.	.
Cc1ccc(NCc2n[nH]c(=S)n2Cc2ccccc2)cc1Cl	.	-4	21	45*	.	-1	12	8	16	7	10
Cc1cc(C)c(/C([O-])=C(/C(=S)Nc2ccc(SC(F)F)cc2)[n+]2ccccc2)cc1C	.	1	27	40*	.	4	69*	47*	52*	52*	56*
CCCN1C(=O)/C(=C/c2ccc(OCC(=O)OCC)cc2)NC1=S	.	-7	22	78*	.	3	122*	101*	110*	105*	100*
COc1ccc2c(c1)c(/C=N/Nc1nc3ccccc3[nH]1)c(C)n2C	.	.	29	42*	.	.	60*	47*	42*	50*	36*
Cc1onc(-c2c(F)cccc2Cl)c1C(=O)OCC(=O)c1c[nH]c2ccccc12	.	.	1	27	.	.	.	.	.	.	.
COc1ccccc1Oc1ccc(-c2cnc3ccccc3n2)cc1[N+](=O)[O-]	.	3	19	47*	.	6	36	24	38*	21*	0
Brc1ccc(C=Nc2ccc(Nc3ccccc3)cc2)s1	2	0	16	40*	27	3	2	2	9	17*	8
